Where a name gives a salt, the structure may show the parent alone.
Key:
[1] = tested on: KB; assay: Cytotoxicity against human KB cells after 72 hrs by SRB assay; assay type: functional, cell-based
[2] = tested on: LoVo; assay: Cytotoxicity against human LoVo cells after 72 hrs by SRB assay; assay type: functional, cell-based
Procedure, shortened: (§1)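 IC50 is the compound concentration giving 50% inhibition of cell proliferation. It was determined on normal mouse BALB/3T3 fibroblasts and on human A549, MCF-7 and LoVo cancer lines, with doxorubicin hydrochloride and DiMIQ as reference compounds.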

[3] = tested on: MCF7; assay: Cytotoxicity against human MCF7 cells after 72 hrs by SRB assay; assay type: functional, cell-based; settings: MCF7, 72 h; procedure, shortened: as §1
[4] = Solubility of the compound in water; assay type: physicochemical; settings: buffer
[5] = tested on: A549; assay: Cytotoxicity against human A549 cells after 72 hrs by SRB assay; assay type: functional, cell-based; settings: A549, 72 h; procedure, shortened: as §1
[6] = Ratio of IC50 for compound to ratio of IC50 for DiMIQ for BALB mouse 3T3 cells; assay type: cell-based; settings: read-out: Ratio IC50
[7] = tested on: Lewis lung carcinoma cell line; assay: Antineoplastic activity against mouse LLC cells xenografted in C57BL/6 mouse assessed as tumor growth inhibition at 30 mg/kg/day, ip administered on day 9 to day 12 of tumor implantation measured on day 21; assay type: functional; settings: route intraperitoneal, read-out: TGI
Procedure, shortened: (§2)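 Mice bore Lewis lung carcinoma (LLC) inoculated subcutaneously and received test agents intraperitoneally at 15–50 mg kg⁻¹ day⁻¹ from day 9 or day 10. A single 100 mg/kg cyclophosphamide dose was the cytostatic control. Tumor growth was followed as the group median, and TGI% was calculated from medians versus untreated controls. Significance was tested by nonparametric Kruskal–Wallis multiple comparison, p < 0.05.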

[8] = tested on: Lewis lung carcinoma cell line; assay: Antineoplastic activity against mouse LLC cells xenografted in C57BL/6 mouse assessed as tumor growth inhibition at 15 mg/kg/day, ip administered on day 9 to day 13 of tumor implantation measured on day 14; assay type: functional; settings: route intraperitoneal, read-out: TGI; procedure, shortened: as §2
[9] = tested on: Lewis lung carcinoma cell line; assay: Antineoplastic activity against mouse LLC cells xenografted in C57BL/6 mouse assessed as tumor growth inhibition at 15 mg/kg/day, ip administered on day 9 to day 13 of tumor implantation measured on day 21; assay type: functional; settings: route intraperitoneal, read-out: TGI; procedure, shortened: as §2
[10] = tested on: Mus musculus; assay: Toxicity in C57BL/6 mouse xenografted with mouse LLC cells assessed as body weight loss at 30 mg/kg/day, ip administered on day 9 to day 12 of tumor implantation; assay type: organism-based; design: route intraperitoneal; settings: in vivo
Procedure, shortened: (§3)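 Mouse Lewis lung carcinoma (LLC) cells inoculated sc into mice. Daily dosing from day 9: 15 mg kg⁻¹ day⁻¹ through day 13 or 30 mg kg⁻¹ day⁻¹ through day 12; 25 or 50 mg kg⁻¹ day⁻¹ through day 13. Route is given as ip in tables and text but sc in figure legends. Body weight monitored for loss alongside tumor growth. Single 100 mg/kg cyclophosphamide dose as cytostatic control.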

[11] = tested on: Mus musculus; assay: Toxicity in C57BL/6 mouse xenografted with mouse LLC cells at 15 mg/kg/day, ip administered on day 9 to day 13 of tumor implantation; assay type: organism-based; design: route intraperitoneal; settings: in vivo; procedure, shortened: as §3
[12] = tested on: Lewis lung carcinoma cell line; assay: Antineoplastic activity against mouse LLC cells xenografted in C57BL/6 mouse assessed as tumor growth inhibition at 15 mg/kg/day, ip administered on day 9 to day 13 of tumor implantation measured on day 16; assay type: functional; settings: route intraperitoneal, read-out: TGI; procedure, shortened: as §2
[13] = tested on: Lewis lung carcinoma cell line; assay: Antineoplastic activity against mouse LLC cells xenografted in C57BL/6 mouse assessed as tumor growth inhibition at 15 mg/kg/day, ip administered on day 9 to day 13 of tumor implantation measured on day 11; assay type: functional; settings: route intraperitoneal, read-out: TGI; procedure, shortened: as §2
[14] = tested on: Lewis lung carcinoma cell line; assay: Antineoplastic activity against mouse LLC cells xenografted in C57BL/6 mouse assessed as tumor growth inhibition at 30 mg/kg/day, ip administered on day 9 to day 12 of tumor implantation measured on day 14; assay type: functional; settings: route intraperitoneal, read-out: TGI; procedure, shortened: as §2
[15] = tested on: Lewis lung carcinoma cell line; assay: Antineoplastic activity against mouse LLC cells xenografted in C57BL/6 mouse assessed as tumor growth inhibition at 15 mg/kg/day, ip administered on day 9 to day 13 of tumor implantation measured on day 23; assay type: functional; settings: route intraperitoneal, read-out: TGI; procedure, shortened: as §2
[16] = tested on: Lewis lung carcinoma cell line; assay: Antineoplastic activity against mouse LLC cells xenografted in C57BL/6 mouse assessed as tumor growth inhibition at 30 mg/kg/day, ip administered on day 9 to day 12 of tumor implantation measured on day 11; assay type: functional; settings: route intraperitoneal, read-out: TGI; procedure, shortened: as §2
[17] = tested on: Lewis lung carcinoma cell line; assay: Antineoplastic activity against mouse LLC cells xenografted in C57BL/6 mouse assessed as tumor growth inhibition at 30 mg/kg/day, ip administered on day 9 to day 12 of tumor implantation measured on day 16; assay type: functional; settings: route intraperitoneal, read-out: TGI; procedure, shortened: as §2
[18] = tested on: Mus musculus; assay: Toxicity in C57BL/6 mouse xenografted with mouse LLC cells assessed as body weight loss at 30 mg/kg/day, sc administered on day 9 to day 12 of tumor implantation; assay type: organism-based; design: route subcutaneous; settings: in vivo; procedure, shortened: as §3
[19] = tested on: Mus musculus; assay: Toxicity in C57BL/6 mouse xenografted with mouse LLC cells assessed as body weight loss at 50 mg/kg/day, sc administered on day 9 to day 13 of tumor implantation; assay type: organism-based; design: route subcutaneous; settings: in vivo; procedure, shortened: as §3
[20] = Octanol-water partition coefficient, log P of the compound in PBS buffer at pH 7.4 by spectrophotometric analysis; assay type: physicochemical
Procedure, shortened: (§4)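 Octanol–water partitioning, with log P defined as log(C_octanol/C_water). Compound in the aqueous phase was measured spectrophotometrically, and octanol content was obtained by subtracting the supernatant concentration from the total. Values are the mean of two independent experiments, each run in triplicate.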

[21] = tested on: Lewis lung carcinoma cell line; assay: Antineoplastic activity against mouse LLC cells xenografted in C57BL/6 mouse assessed as tumor growth inhibition at 15 mg/kg/day, ip administered on day 9 to day 13 of tumor implantation measured on day 18; assay type: functional; settings: route intraperitoneal, read-out: TGI; procedure, shortened: as §2
[22] = tested on: Mus musculus; assay: Toxicity in C57BL/6 mouse xenografted with mouse LLC cells assessed as body weight loss at 15 mg/kg/day, sc administered on day 9 to day 13 of tumor implantation; assay type: organism-based; design: route subcutaneous; settings: in vivo
Procedure, shortened: (§5)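 Body weight was tracked in C57BL/6 mice bearing subcutaneously inoculated LLC during therapy given daily from day 9 to day 13. A single 100 mg/kg dose of cyclophosphamide served as the cytostatic control group.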

[23] = tested on: Lewis lung carcinoma cell line; assay: Antineoplastic activity against mouse LLC cells xenografted in C57BL/6 mouse assessed as tumor growth inhibition at 30 mg/kg/day, ip administered on day 9 to day 12 of tumor implantation measured on day 18; assay type: functional; settings: route intraperitoneal, read-out: TGI; procedure, shortened: as §2
[24] = tested on: Mus musculus; assay: Toxicity in C57BL/6 mouse xenografted with mouse LLC cells assessed as body weight loss at 15 mg/kg/day, ip administered on day 9 to day 13 of tumor implantation; assay type: organism-based; design: route intraperitoneal; settings: in vivo; procedure, shortened: as §5
[25] = Dissociation constant, pKa of the compound in PBS buffer at 5 uM at pH 2 to 10 by UV-spectrophotometric analysis; assay type: physicochemical
Procedure, shortened: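 UV spectrophotometric titration at a final compound concentration of 5 μM. At this concentration the absorbance–concentration relationship stayed linear. pKa was read from spectral changes across pH.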

[26] = tested on: Mus musculus; assay: Toxicity in C57BL/6 mouse xenografted with mouse LLC cells at 30 mg/kg/day, ip administered on day 9 to day 12 of tumor implantation; assay type: organism-based; design: route intraperitoneal; settings: in vivo; procedure, shortened: as §3
[27] = Octanol-water partition coefficient, log P of the compound in citric buffer at pH 2.5 by spectrophotometric analysis; assay type: physicochemical; procedure, shortened: as §4
[28] = tested on: Lewis lung carcinoma cell line; assay: Antineoplastic activity against mouse LLC cells xenografted in C57BL/6 mouse assessed as tumor growth inhibition at 30 mg/kg/day, ip administered on day 9 to day 12 of tumor implantation measured on day 23; assay type: functional; settings: route intraperitoneal, read-out: TGI; procedure, shortened: as §2
[29] = Toxicity in human erythrocytes assessed as hemolysis at 0.3 mM after 30 mins by spectrophotometric analysis; assay type: cell-based, Erythrocyte; settings: read-out: Activity
Procedure, shortened: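 Human erythrocyte suspension under isotonic conditions (pH 7.4, hematocrit 50%). Compound added across a concentration series and incubated 30 min at 37 °C before hemolysis was scored. Mean ± SD of three individual determinations. Statistics by Mann–Whitney U test, p < 0.05.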

COc1cccc2c1C(=O)c1c(O)c3c(c(O)c1C2=O)C[C@@](O)(C(=O)CO)C[C@@H]3O[C@H]1C[C@H](N)[C@H](O)[C@H](C)O1 [DOXORUBICIN HYDROCHLORIDE]
IC50 [1]: 840 nM
IC50 [2]: 110 nM
IC50 [3]: 440 nM

Cc1c2c3cc(NC(=O)[C@H](N)Cc4cnc[nH]4)ccc3nc-2n(C)c2ccccc12.Cl
IC50 [1]: 4850 nM
solubility [4]: soluble

Cc1c2c3cc(NC(=O)[C@@H]4CCCN4C(=O)CN)ccc3nc-2n(C)c2ccccc12.Cl.Cl
IC50 [1]: 700 nM
solubility [4]: soluble
IC50 [5]: 860 nM
IC50 [2]: 440 nM
selectivity ratio [6]: 5
IC50 [3]: 1130 nM

Cc1c2c3cc(NC(=O)CNC(=O)[C@@H](N)Cc4cnc[nH]4)ccc3nc-2n(C)c2ccccc12.Cl
IC50 [1]: 3640 nM
solubility [4]: soluble

Cc1c2c3cc(NC(=O)[C@@H](N)Cc4cnc[nH]4)ccc3nc-2n(C)c2ccccc12.Cl
IC50 [1]: 3460 nM
solubility [4]: soluble

Cc1c2c3cc(NC(=O)[C@H]4CCCN4)ccc3nc-2n(C)c2ccccc12.Cl.Cl
IC50 [1]: 730 nM
solubility [4]: soluble
IC50 [5]: 320 nM
IC50 [2]: 620 nM
selectivity ratio [6]: 5
IC50 [3]: 600 nM

Cc1c2c3cc(NC(=O)[C@@H]4CCCN4C(=O)[C@@H]4CCCN4)ccc3nc-2n(C)c2ccccc12.Cl.Cl
IC50 [1]: 560 nM
solubility [4]: soluble
IC50 [5]: 540 nM
IC50 [2]: 360 nM
selectivity ratio [6]: 5
IC50 [3]: 960 nM

Cc1c2c3cc(NC(=O)[C@@H]4CCCN4)ccc3nc-2n(C)c2ccccc12.Cl.Cl
inhibition in vivo at 30 mg/kg/day [7]: 37.9%
inhibition in vivo at 15 mg/kg/day [8]: 42.6%
IC50 [1]: 420 nM
solubility [4]: soluble
inhibition in vivo at 15 mg/kg/day [9]: 0%
Activity [10]: <= 15%
IC50 [5]: 480 nM
Activity [11]: Toxic
inhibition in vivo at 15 mg/kg/day [12]: 47.7%
inhibition in vivo at 15 mg/kg/day [13]: 42%
inhibition in vivo at 30 mg/kg/day [14]: 74%
inhibition in vivo at 15 mg/kg/day [15]: 24.6%
IC50 [2]: 810 nM
inhibition in vivo at 30 mg/kg/day [16]: 61.2%
inhibition in vivo at 30 mg/kg/day [17]: 75.8%
Activity [18]: <= 15%
Activity [19]: <= 15%
selectivity ratio [6]: 5
logD [20]: 1.4
inhibition in vivo at 15 mg/kg/day [21]: 8.38%
Activity [22]: <= 15%
inhibition in vivo at 30 mg/kg/day [23]: 50%
Activity [24]: <= 15%
pKa at 5 µM [25]: 7.2
IC50 [3]: 820 nM
Activity [26]: Toxic
logP [27]: -1.9
inhibition in vivo at 30 mg/kg/day [28]: 41.1%

Cc1c2ccccc2nc2c1c1cc(NC(=O)[C@@H]3CCCN3)ccc1n2C
IC50 [1]: 4390 nM

Cc1c2ccccc2nc2c1c1cc(NC(=O)[C@@H](N)CO)ccc1n2C
IC50 [1]: 5960 nM

Cc1c2ccccc2nc2c1c1cc(NC(=O)[C@@H](N)Cc3cnc[nH]3)ccc1n2C
IC50 [1]: 5960 nM

Cc1c2c3cc(NC(=O)CN)ccc3nc-2n(C)c2ccccc12.Cl.Cl
inhibition in vivo at 30 mg/kg/day [7]: 13.5%
inhibition in vivo at 15 mg/kg/day [8]: 47.4%
IC50 [1]: 670 nM
solubility [4]: soluble
inhibition in vivo at 15 mg/kg/day [9]: 26.1%
Activity [10]: <= 15%
IC50 [5]: 1310 nM
Activity [11]: Toxic
inhibition in vivo at 15 mg/kg/day [12]: 23.9%
inhibition in vivo at 15 mg/kg/day [13]: 42.4%
inhibition in vivo at 30 mg/kg/day [14]: 54.7%
inhibition in vivo at 15 mg/kg/day [15]: 25.8%
IC50 [2]: 880 nM
inhibition in vivo at 30 mg/kg/day [16]: 50.1%
inhibition in vivo at 30 mg/kg/day [17]: 55.3%
Activity [18]: <= 15%
hemolysis at 0.5 h, 300 µM [29]: 42.5%
Activity [19]: <= 15%
selectivity ratio [6]: 5
logD [20]: 0.6
inhibition in vivo at 15 mg/kg/day [21]: 0%
Activity [22]: <= 15%
inhibition in vivo at 30 mg/kg/day [23]: 14.3%
Activity [24]: <= 15%
pKa at 5 µM [25]: 7.2
IC50 [3]: 1450 nM
Activity [26]: Toxic
logP [27]: -1.9
inhibition in vivo at 30 mg/kg/day [28]: 19.7%
